ChEMBL document CHEMBL3244284, “(2-Carboxy-1,4-dihydro-4-oxoquinolyl)oxamic acids and (2-carboxy-1,4-dihydro-4-oxobenzo[h]quinolyl)oxamic acids as antiallergy agents” (1977)

What was measured:
[1] = organism: Rattus norvegicus; assay: Antiallergic activity in Sprague-Dawley rat assessed as inhibition of egg albumin/ Hemophilus pertussis antibody-induced passive cutaneous anaphylaxis (PCA) reaction; assay type: functional; conditions: read-out: ID50 (the source's name)
Outline: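 Rats immunized ip with 0.5 mg egg albumin plus 0.5 cm3 heat-killed H. pertussis vaccine; serum collected at 18-20 days. Five 0.1-ml serum dilutions given intradermally on shaved back of 200-g rats. At 72 h, iv challenge with 4 mg EA plus 0.5% Evans blue; compound in THAM solution iv at challenge. Inhibition of spot count versus untreated; ID50 from 3-4 doses, six rats each.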

[2] = organism: Rattus norvegicus; assay: Ratio of disodium cromoglycate ID50 to compound ID50 for antiallergic activity in Sprague-Dawley rat by passive cutaneous anaphylaxis (PCA) reaction; assay type: functional

For Cc1cc(NC(=O)C(=O)O)cc2c(=O)cc(C(=O)O)[nH]c12, the ED50 [1] was 0.1 mg/kg and the Ratio [2] was 25.
In the case of O=C(O)C(=O)Nc1ccc2[nH]c(C(=O)O)cc(=O)c2c1, the ED50 [1] was 7 mg/kg.
O=C(O)C(=O)Nc1cc2c(=O)cc(C(=O)O)[nH]c2c2ccccc12 gave an ED50 [1] of 0.5 mg/kg.
COc1ccc(NC(=O)C(=O)O)c2c(=O)cc(C(=O)O)[nH]c12 showed an ED50 [1] of 0.7 mg/kg.
Compound O=C([O-])c1cc(=O)c2c(OCC(O)COc3cccc4oc(C(=O)[O-])cc(=O)c34)cccc2o1.[Na+].[Na+] [CROMOLYN SODIUM] has an ED50 [1] of 2.5 mg/kg.
With O=C(O)C(=O)Nc1cccc2c1ccc1c(=O)cc(C(=O)O)[nH]c12 the ED50 [1] was 0.1 mg/kg and the Ratio [2] was 25.
Work on Cc1ccc(NC(=O)C(=O)O)c2c(=O)cc(C(=O)O)[nH]c12 yielded an ED50 [1] of 0.4 mg/kg.
With Cc1c(NC(=O)C(=O)O)ccc2c(=O)cc(C(=O)O)[nH]c12 the ED50 [1] was 0.1 mg/kg and the Ratio [2] was 25.
With O=C(O)C(=O)Nc1ccc(Cl)c2[nH]c(C(=O)O)cc(=O)c12 the ED50 [1] was 0.3 mg/kg.
